Bioassay records deposited in PubChem BioAssay by several laboratories.
Rows were chosen to be rich in hits. Some 2.8% of all compounds tested hit in one or more screens of this group.
NPY-Y1 antag – blocks the human neuropeptide Y Y1 receptor; P25929; HEK293-CNG Y1 cells, membrane potential fluorescence; NPY at EC95, then isoproterenol; inhibition, % at 3.6 µM; 200,000 compounds, 1% hits; AID 1040;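 active = inhibition above the campaign mean inhibition of all tested compounds plus 3 SD, cut at about 20% in these data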;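 also: 0% = DMSO wells given NPY plus isoproterenol and 100% = isoproterenol alone without NPY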
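Assay system: HEK293 cells with Y1 receptor plus CNG channel | Probe or stimulus: NPY (25 nM), isoproterenol (1 µM), Ro 20-1724 (25 µM) | Timing: Compound incubation 1 h at room temperature, readout 45 min post-stimulation | Measured by: Membrane-potential fluorescent dye readout | Benchmarks: High control isoproterenol alone, low control NPY with isoproterenol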
NPY-Y2 PAM-ag – potentiators or agonists of human neuropeptide Y receptor Y2. activation, % at 3.6 µM. 220,000 compounds, 0.45% hits. P49146. cells expressing NPY-Y2, potentiator/agonist read-out; in the data active = activation above about 27%;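 also: cells stimulated with NPY near EC25 plus isoproterenol at EC100; 0% = vehicle plus submaximal agonist and 100% = vehicle plus saturating agonist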
NPY-Y2 antag – NPY-Y2 (human) receptor antagonism; P49146; NPY-Y2 expressing cells, antagonist mode; 140,000 compounds, 0.99% hits; inhibition, % at 2.7 µM;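 also: 0% = vehicle with agonist challenge and 100% = reference antagonist with challenge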
EP2 modulator – modulators of human EP2 prostaglandin E2 receptor; P43116; EP2-expressing cells, cAMP HTRF FRET, PGE2 co-stimulation; induction, % at 25 µM; 260,000 compounds, 0.83% hits; AID 940;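 active = compounds whose cAMP rise, as percent of the full-agonist control response, exceeds 60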;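 also: rat C6 glioma line stably carrying human EP2 under a CMV promoter; the protocol text gives 20 µM as final concentration; 100% = response of wells given 1 µM PGE2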
Target sequence (P43116 whole entry, looked up): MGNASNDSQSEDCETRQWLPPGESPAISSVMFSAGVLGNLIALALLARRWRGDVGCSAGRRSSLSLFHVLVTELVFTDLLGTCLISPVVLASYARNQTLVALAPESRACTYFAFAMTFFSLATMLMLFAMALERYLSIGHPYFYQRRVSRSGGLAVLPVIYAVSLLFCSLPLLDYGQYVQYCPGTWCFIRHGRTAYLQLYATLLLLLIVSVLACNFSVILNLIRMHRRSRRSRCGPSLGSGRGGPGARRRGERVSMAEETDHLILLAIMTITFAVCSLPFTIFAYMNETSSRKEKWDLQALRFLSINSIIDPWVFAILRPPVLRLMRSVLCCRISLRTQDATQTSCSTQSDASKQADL
NPY-Y1 PAM-ag – potentiators or agonists of human neuropeptide Y receptor Y1; AID 1304; NPY-Y1 expressing cells, potentiator/agonist activation; 220,000 compounds, 0.37% hits; activation, % at 3.6 µM; in the data active = activation above about 33%, passing the limit was not always enough;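 also: cells stimulated with NPY at EC10 then isoproterenol at EC100; 0% = low agonist plus stimulus and 100% = saturating agonist plus stimulus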
EP2 antag – inhibitors of human EP2 prostaglandin E2 receptor | P43116 | C6 glioma cells expressing human EP2, cAMP TR-FRET; cells stimulated with saturating PGE2 | inhibition, % at 25 µM | 260,000 compounds, 0.52% hits;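 active = percent inhibition above 40 after rounding to a whole number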;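 also: rat C6 glioma host cells with rolipram phosphodiesterase inhibitor present; the protocol text gives 20 µM as final concentration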
NPY-Y1 ant conf – human NPY-Y1 antagonism, confirmation | shares compounds with NPY-Y1 antag | HEK293-CNG NPY-Y1, membrane potential fluorescence, cAMP; NPY challenge against isoproterenol-raised cAMP | inhibition, % at 3.6 µM | 1,200 compounds, 21% hits | AID 1254; in the data active = inhibition above about 20%;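 also: 0% = vehicle with agonist plus stimulus and 100% = stimulus alone without agonist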
NPY-Y2 antag ct – counter-screen for NPY-Y1 antagonists: human NPY-Y2 antagonism. HEK293 NPY-Y2 CNG membrane potential fluorescence; cells given NPY, then isoproterenol. 1,200 compounds, 28% hits. shares compounds with NPY-Y1 antag. inhibition, % at 3.6 µM;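 also: 0% = DMSO with agonist challenge and 100% = reference antagonist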
Active calls of the source: *; . = no result given. Rule as the data show it, unless noted: active = inhibition above about 17%; inactive = the rest.

SMILES	NPY-Y1 antag	NPY-Y2 PAM-ag	NPY-Y2 antag	EP2 modulator	NPY-Y1 PAM-ag	EP2 antag	NPY-Y1 ant conf	NPY-Y2 antag ct
O=C1/C(=C/c2ccccn2)SC(=S)N1NS(=O)(=O)c1ccccc1	24*	-29	.	35	-31	11	19	14
Cc1ccccc1-n1ncc2c(SCC(=O)N3CCC(C)CC3)ncnc21	.	.	.	-9	.	14	.	.
CCc1[nH]n2c(=O)cc(C)nc2c1-c1ccc(OC)cc1	.	.	.	-21	.	5	.	.
COc1ccc(-n2c(CCC(=O)O)ccc2-c2ccccc2)cc1	27*	-23	.	6	-2	2	13	12
CCn1c(COc2ccc(Cl)cc2)nnc1SCC(=O)Nc1ccc(OC)cc1	.	.	.	-2	.	17	.	.
CCCCNC(=O)c1onc(CSc2cccc(OCC)c2)c1C(=O)O	22*	-30	16	14	-46	27	15	14
COC(=O)c1c(NC(=O)Cc2ccc(OC)cc2)sc(C(=O)N2CCCCC2)c1C	.	.	.	-15	.	11	.	.
COc1ccc(-c2cc(C(=O)Nc3ccccc3N3CCOCC3)c3ccccc3n2)cc1OC	30*	-40	.	28	-41	6	17	14
CCc1ccc(NC(=O)CSc2nc3ccccc3c(=O)n2CCCOC)cc1	.	.	.	22	.	14	.	.
O=C(c1ccc2c(c1)OCO2)C1CCCN(C2CCN(CCc3ccccc3)CC2)C1 (centres undefined)	22*	-30	.	-8	-29	4	18	23*
CCCNc1nc(N2CCCC2)nc(N2CCCC2)n1	30*	8	.	33	-1	6	13	11
Cc1ccc2c(c1)-c1c(ssc1=S)C(C)(C)N2C(=O)CSC1=NCCS1	-7	24	-6	45	14	8	.	.
CC1CCC(C(C)C)C(OC(=O)C[n+]2cc(-c3ccc(Cl)cc3)n3c2CCCCC3)C1 (centres undefined)	80*	-12	.	-42	-44	14	45*	39*
COc1ccc2c(c1)c1nc3ccccc3nc1n2CCCN1C(=O)c2ccccc2C1=O	-2	0	1	5	-6	14	.	.
Cc1ccc(-c2c[n+](CC(=O)c3ccc(Br)cc3)c3n2CCCCC3)cc1	35*	5	.	-33	-34	19	52*	31*
C=CCn1c(SCC(=O)Nc2sccc2C(N)=O)nc2ccccc2c1=O	3	7	3	-15	-3	8	.	.
c1ccc2c(N3CCCCC3)nc(N3CCOCC3)nc2c1	4	-6	.	14	-13	5	.	.
O=C(COc1ccccc1)N(CCc1ccccc1)c1nc(-c2ccc(F)cc2)cs1	37*	-32	8	27	-45	.	13	19*
CNC(=O)c1cc2cc(Cl)cc(Cl)c2oc1=O	.	.	.	-10	.	12	.	.
O=C(CCCCn1c(=O)[nH]c2ccccc2c1=O)N1CCN(c2cccc(C(F)(F)F)c2)CC1	21*	4	2	-28	-56	10	3	3
Cn1c(=NCC(O)COc2ccccc2)sc2ccccc21 (centres undefined)	22*	-23	12	-37	-57	8	7	15
CCc1c(C)sc(NC(=O)c2cccs2)c1C(=O)OC(C)C	20*	-16	4	46	-19	27	10	18*
COc1ccccc1CNc1nc2ccccc2n1CCN1CCOCC1	.	.	.	-13	.	9	.	.
COc1ccc(CC2(CO)CCN(C/C=C/c3ccccc3OC)CC2)cc1	27*	-15	.	-53	-30	14	17	23*
Clc1ccc(CN(CC2CCCO2)C(c2cccs2)c2nnnn2C2CCCC2)cc1 (centres undefined)	40*	-2	11	26	-16	5	13	16
CN(C)CCNS(=O)(=O)c1ccc2c(c1)oc(=O)n2C	.	.	.	-60	.	8	.	.
O=C(CCc1nc(-c2ccccc2)c(-c2ccccc2)o1)OCc1ccc(Cl)cc1	17	-17	13	33	-34	7	.	.
O=C(NCCC1=CCCCC1)c1cc(-c2ccncc2)nc2ccccc12	27*	-71	.	-17	-81	4	27*	23*
